Measured values from ChEMBL document CHEMBL1129606, “Synthesis and bioevaluation of delta 7-5-desaturase inhibitors, an enzyme late in the biosynthesis of the fungal sterol ergosterol” (J Med Chem, 1996).

These compounds were tested against Delta(7)-sterol 5(6)-desaturase (assay: Inhibition of 5-Desaturase involved in ergosterol biosynthesis).
Parameters: species or system Saccharomyces cerevisiae
Method in brief: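 Microsomal Δ7-sterol 5-desaturase from aerobically grown S. cerevisiae (37 °C, YPD). Cells bead-disrupted in 0.1 M Tris-HCl pH 7.4, 94500g pellet, desalted on Sephadex G-50. Incubated with Tween 20, FeCl3, NADPH and [5α,6α-3H]-7,22(E)-ergostadien-3β-ol with varied inhibitor, all else held constant. Alkali quench, EtOAc extraction, aqueous 3H2O scintillation-counted. IC50 from inverse velocity vs inhibitor concentration; mean of ≥2 experiments.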

SMILES | IC50 [µM]
C[C@]12CC[C@H](O)C[C@]1(CO)CC=C1CCC12 (some centres not stated) | 112
C[C@]12CC[C@H](O)C[C@]1(C(N)=O)CC=C1CCC12 (some centres not stated) | 114
C[C@]12CC[C@H](O)C[C@]1(C=O)CC=C1CCC12 (some centres not stated) | 116
C[C@]12CC[C@H](O)C[C@]1(C(=O)O)CC=C1CCC12 (some centres not stated) | 111
C[C@]12CC[C@H](O)C[C@]1(C#N)CC=C1CCC12 (some centres not stated) | 131
C[C@]12CC[C@H](O)C[C@]1(O)[C@H](O)C=C1CCC12 (some centres not stated) | 96
C[C@]12CC[C@H](O)C[C@]1(O)[C@@H](O)C=C1CCC12 (some centres not stated) | 149
C[C@]12CC[C@H](O)C[C@]1(O)CC=C1CCC12 (some centres not stated) | 148
C[C@]12CC[C@H](O)C[C@]1(S)CC=C1CCC12 (some centres not stated) | 80
C[C@]12CC[C@H](O)C[C@]1(/C=N/O)CC=C1CCC12 (some centres not stated) | 136
C[C@]12CC[C@H](O)[C@H]3O[C@]31CC=C1CCC12 (some centres not stated) | 66
C[C@]12CC[C@H](O)C[C@@H]1[C@@H](O)C=C1CCC12 (some centres not stated) | 47
